According to ChEMBL document CHEMBL1153060, “Part 1: Structure-Activity Relationship (SAR) investigations of fused pyrazoles as potent, selective and orally available inhibitors of p38alpha mitogen-activated protein kinase” (Bioorg Med Chem Lett, 2009):
Converted amounts (≈) assume the structure as drawn.

What was measured:
[1] = Half life in Sprague-Dawley rat at 2 mg/kg, iv; format: ADME, organism-based; set-up: dose 2 mg/kg, route intravenous; details: in vivo
Procedure, shortened: (§1)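 Male Sprague–Dawley rats given 2.0 mg/kg iv (in DMSO) or 2.0 mg/kg po. Values are the mean of three rats. Reported parameters are CL, Vdss, t1/2, AUC(0-inf) and oral F.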

[2] = molecular target: Mitogen-activated protein kinase 14 (Homo sapiens, UniProt Q16539); assay: Inhibition of human recombinant p38alpha assessed as phosphorylation of ATF2 by scintillation proximity assay
[3] = Volume of distribution at steady state in Sprague-Dawley rat at 2 mg/kg, iv; format: ADME, organism-based; set-up: dose 2 mg/kg, route intravenous; details: in vivo, read-out: Vdss; procedure, shortened: as §1
[4] = AUC (0 to infinity) in Sprague-Dawley rat at 2 mg/kg, po; format: ADME, organism-based; set-up: time infinity, dose 2 mg/kg, route oral; details: plasma; procedure, shortened: as §1
[5] = Oral bioavailability in Sprague-Dawley rat at 2 mg/kg; format: ADME, organism-based; details: in vivo; procedure, shortened: as §1
Blood = assay: Inhibition of TNF-alpha-stimulated IL8 production in human whole blood incubated for 1 hr before TNFalpha challenge measured after 16 to 18 hrs; format: functional, tissue-based
Procedure, shortened: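 Human whole blood diluted to 50% and stimulated with TNFα, with IL-8 secretion as read-out. IC50 is the mean of at least three independent dose–response curves, or of two where flagged.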

[6] = Clearance in Sprague-Dawley rat at 2 mg/kg, iv; format: ADME, organism-based; set-up: dose 2 mg/kg, route intravenous; details: in vivo; procedure, shortened: as §1
THP-1 = assay: Inhibition of LPS-induced TNFalpha release in human THP1 cells after 3 hrs; format: functional, cell-based; details: THP-1, 3 h
Procedure, shortened: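 THP1 cell line challenged with LPS, with TNFα secretion as read-out. IC50 is the mean of at least three independent dose–response curves, or of two where flagged.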

Cytochrome P450 2D6 = Cytochrome P450 2D6 (Homo sapiens, UniProt P10635); assay: Inhibition of CYP2D6; format: ADME
Rattus norvegicus [7] = assay: Inhibition of LPS-induced TNFalpha production in Lewis rat at 0.01 mg/kg, po administered 60 mins prior to LPS challenge measured after 90 mins by ELISA
Rattus norvegicus [8] = assay: Inhibition of LPS-induced TNFalpha production in Lewis rat at 0.3 mg/kg, po administered 60 mins prior to LPS challenge measured after 90 mins by ELISA
[9] = molecular target: RAF proto-oncogene serine/threonine-protein kinase (Homo sapiens) (UniProt P04049); assay: Inhibition of c-Raf at 1.5 uM; values are per cent of control
Rattus norvegicus [10] = assay: Inhibition of LPS-induced TNFalpha production in po dosed Lewis rat administered 60 mins prior to LPS challenge measured after 90 mins by ELISA
Rattus norvegicus [11] = assay: Inhibition of LPS-induced TNFalpha production in Lewis rat at 0.03 mg/kg, po administered 60 mins prior to LPS challenge measured after 90 mins by ELISA
Cytochrome P450 2C9 = Cytochrome P450 2C9 (Homo sapiens, UniProt P11712); assay: Inhibition of CYP2C9; format: ADME
Rattus norvegicus [12] = assay: Inhibition of LPS-induced TNFalpha production in Lewis rat at 0.1 mg/kg, po administered 60 mins prior to LPS challenge measured after 90 mins by ELISA
[13] = Solubility in 0.01N HCl; format: physicochemical
Rattus norvegicus [14] = species on record: Rattus norvegicus; assay: Plasma concentration in Lewis rat at ED50; format: ADME, organism-based; details: in vivo
Cytochrome P450 2C19 = Cytochrome P450 2C19 (Homo sapiens, UniProt P33261); assay: Inhibition of CYP2C19; format: ADME
[15] = Solubility in simulated intestinal fluid; format: physicochemical
[16] = Ratio of drug level in brain to plasma in Lewis rat; format: ADME; details: read-out: BPR
[17] = Solubility in phosphate buffered saline; format: physicochemical
[18] = Protein binding in rat plasma by ultrafiltration method; details: read-out: PPB (converted)

Chain of Mitogen-activated protein kinase 14 (Q16539 whole entry): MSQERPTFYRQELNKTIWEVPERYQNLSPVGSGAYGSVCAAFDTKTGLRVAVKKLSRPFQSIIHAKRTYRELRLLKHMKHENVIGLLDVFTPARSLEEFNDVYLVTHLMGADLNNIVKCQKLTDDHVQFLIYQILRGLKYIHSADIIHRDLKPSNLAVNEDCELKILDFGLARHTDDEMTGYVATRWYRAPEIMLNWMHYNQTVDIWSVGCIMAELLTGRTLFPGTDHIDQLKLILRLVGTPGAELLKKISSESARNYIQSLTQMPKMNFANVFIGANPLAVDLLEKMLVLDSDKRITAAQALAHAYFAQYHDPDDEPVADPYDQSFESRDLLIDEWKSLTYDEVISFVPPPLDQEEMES
Chain of Cytochrome P450 2D6 (P10635 whole entry): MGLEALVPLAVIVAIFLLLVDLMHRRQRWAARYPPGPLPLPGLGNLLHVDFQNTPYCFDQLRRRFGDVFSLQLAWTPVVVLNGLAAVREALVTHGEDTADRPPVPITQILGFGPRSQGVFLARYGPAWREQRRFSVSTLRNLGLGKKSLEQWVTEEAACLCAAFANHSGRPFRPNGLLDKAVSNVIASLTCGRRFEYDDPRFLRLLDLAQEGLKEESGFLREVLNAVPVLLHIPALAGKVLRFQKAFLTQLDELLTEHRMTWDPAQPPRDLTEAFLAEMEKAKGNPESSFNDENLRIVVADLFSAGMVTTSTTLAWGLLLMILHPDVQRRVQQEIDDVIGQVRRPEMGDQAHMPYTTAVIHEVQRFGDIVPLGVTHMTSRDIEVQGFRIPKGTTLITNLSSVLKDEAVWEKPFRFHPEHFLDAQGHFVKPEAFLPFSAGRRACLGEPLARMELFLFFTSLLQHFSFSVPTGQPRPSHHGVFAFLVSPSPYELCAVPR
Chain of RAF proto-oncogene serine/threonine-protein kinase (Homo sapiens) (P04049 whole entry): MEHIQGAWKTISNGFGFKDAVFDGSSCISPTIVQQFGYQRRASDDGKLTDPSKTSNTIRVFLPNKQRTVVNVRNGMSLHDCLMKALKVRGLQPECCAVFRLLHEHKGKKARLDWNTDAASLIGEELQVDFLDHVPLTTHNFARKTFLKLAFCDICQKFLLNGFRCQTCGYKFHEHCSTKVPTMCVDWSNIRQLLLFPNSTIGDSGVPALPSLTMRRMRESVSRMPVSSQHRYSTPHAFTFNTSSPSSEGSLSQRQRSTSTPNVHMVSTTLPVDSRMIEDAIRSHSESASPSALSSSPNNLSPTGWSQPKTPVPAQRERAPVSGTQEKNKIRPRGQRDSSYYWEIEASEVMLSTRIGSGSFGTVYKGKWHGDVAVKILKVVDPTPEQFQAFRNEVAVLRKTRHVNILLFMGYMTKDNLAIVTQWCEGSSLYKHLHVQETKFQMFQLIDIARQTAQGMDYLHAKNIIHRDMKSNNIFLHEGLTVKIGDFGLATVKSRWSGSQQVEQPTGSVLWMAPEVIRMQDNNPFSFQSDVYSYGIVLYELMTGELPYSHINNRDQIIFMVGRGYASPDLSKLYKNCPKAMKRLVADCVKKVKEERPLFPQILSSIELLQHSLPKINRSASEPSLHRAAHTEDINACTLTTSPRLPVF
Chain of Cytochrome P450 2C19 (P33261 whole entry): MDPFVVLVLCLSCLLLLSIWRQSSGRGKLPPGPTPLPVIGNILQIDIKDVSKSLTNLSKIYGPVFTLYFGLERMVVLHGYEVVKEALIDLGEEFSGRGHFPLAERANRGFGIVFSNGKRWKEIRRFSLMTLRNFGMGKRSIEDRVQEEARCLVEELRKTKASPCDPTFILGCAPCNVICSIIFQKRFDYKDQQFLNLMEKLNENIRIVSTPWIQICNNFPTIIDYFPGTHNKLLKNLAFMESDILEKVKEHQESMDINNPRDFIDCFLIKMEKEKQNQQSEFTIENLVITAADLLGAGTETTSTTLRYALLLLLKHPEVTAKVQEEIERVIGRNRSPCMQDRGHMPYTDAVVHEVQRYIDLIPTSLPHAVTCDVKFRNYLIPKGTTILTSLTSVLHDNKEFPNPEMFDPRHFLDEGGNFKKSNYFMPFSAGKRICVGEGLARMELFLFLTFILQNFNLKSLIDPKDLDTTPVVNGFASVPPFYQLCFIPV
Chain of Cytochrome P450 2C9 (P11712 whole entry): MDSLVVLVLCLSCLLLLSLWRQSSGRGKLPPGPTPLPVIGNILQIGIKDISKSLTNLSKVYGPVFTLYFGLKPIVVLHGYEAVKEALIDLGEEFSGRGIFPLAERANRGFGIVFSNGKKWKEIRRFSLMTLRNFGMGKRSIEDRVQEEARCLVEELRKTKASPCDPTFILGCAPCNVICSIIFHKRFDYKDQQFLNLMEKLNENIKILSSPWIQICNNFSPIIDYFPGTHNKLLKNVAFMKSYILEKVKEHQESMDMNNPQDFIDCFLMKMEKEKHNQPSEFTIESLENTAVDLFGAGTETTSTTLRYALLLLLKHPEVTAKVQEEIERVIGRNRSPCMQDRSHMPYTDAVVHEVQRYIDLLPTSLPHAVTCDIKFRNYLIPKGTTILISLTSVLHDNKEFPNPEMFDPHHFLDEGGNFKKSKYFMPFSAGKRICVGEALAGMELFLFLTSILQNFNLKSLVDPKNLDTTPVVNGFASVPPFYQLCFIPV

Structure (SMILES)	half-life [1] [h]	IC50 [2] [nM]	Vd [3] [L/kg]	AUC(0-inf) [4] [ng·h/mL]	bioavailability [5] [%]	IC50 (Blood) [nM]	clearance [6] [mL/min/kg]	IC50 (THP-1) [nM]	also measured
CCn1c(=O)cc(Nc2cc(C(=O)NC3CC3)ccc2Cl)c2cnn(-c3ccc(F)cc3F)c21	3.4	1.1	1.5	776	16	1.3	7	0.67	
Cc1ccc(C(N)=O)cc1Nc1cc(=O)n(C)c2c1cnn2-c1ccc(F)cc1F		2.6				3.4		1.9	
Cc1ccc(C(=O)NC(C)(C)C)cc1Nc1cc(=O)n(C)c2c1cnn2-c1ccc(F)cc1F		269				204		65	
CONC(=O)c1ccc(C)c(Nc2cc(=O)n(C)c3c2cnn3-c2ccc(F)cc2F)c1	3.3	1.1	1.7	120	15	1.4	43.3	1.1	
Cn1c(=O)cc(Nc2cc(C(=O)NC3CC3)ccc2Cl)c2cnn(-c3c(F)cccc3F)c21	3.4	1.1	1.9	139	9	1.5	21.7	0.62	
Cc1ccc(C(=O)NC2CC2)cc1Nc1cc(=O)n(C)c2c1cnn2-c1cccc(F)c1		3.3				1.7		1.3	
Cn1c(=O)cc(Nc2ccc(F)cc2)c2cnn(-c3c(F)cccc3F)c21		> 1000				> 833		546	
Cn1c(=O)cc(Nc2ccc(F)cc2F)c2cnn(-c3ccc(F)cc3F)c21		> 1000				> 2500		937	
Cn1c(=O)cc(Nc2cc(C(=O)NC3CC3)ccc2Cl)c2cnn(-c3ccc(F)cc3F)c21	3.8		1.2	4610	81	1.1	6.17	0.44	IC50 (Cytochrome P450 2D6): 22700 nM; inhibition in vivo at 0.01 mg/kg (Rattus norvegicus [7]): 21.6%; inhibition in vivo at 0.3 mg/kg (Rattus norvegicus [8]): 98.4%; residual activity [9]: 75%; ED50 (Rattus norvegicus [10]): 0.05 mg/kg; inhibition in vivo at 0.03 mg/kg (Rattus norvegicus [11]): 22.6%; IC50 (Cytochrome P450 2C9): 8400 nM; inhibition in vivo at 0.1 mg/kg (Rattus norvegicus [12]): 83.9%; solubility [13]: 67.1 µg/mL (≈ 143 µM); Cp (Rattus norvegicus [14]): 0.9 ng/mL; IC50 (Cytochrome P450 2C19): 16000 nM; solubility [15]: 81.7 µg/mL (≈ 174 µM); Kp [16]: 0.06; solubility [17]: 60.6 µg/mL (≈ 129 µM); fraction unbound [18]: 0.02
Cc1ccc(C(=O)NC2CC2)cc1Oc1cc(=O)n(C)c2c1cnn2-c1cccc(F)c1		8.5				29		12	
CCn1c(=O)cc(Nc2cc(C(=O)NC3CC3)ccc2Cl)c2cnn(-c3ccc(F)cc3)c21	3.7	1.2	1.8	2290	45	0.93	6.83	1	
Cn1c(=O)cc(Nc2cc(C(=O)NC3CC3)ccc2F)c2cnn(-c3ccc(F)cc3F)c21		13				19		6.7	
Cc1ccc(C(=O)NC2CC2)cc1Oc1cc(=O)n(C)c2c1cnn2-c1c(F)cccc1F	2.3	1.4	1.3	244	7	2.6	10.5	1	
Cc1ccc(C(=O)NC2CC2)cc1Oc1cc(=O)n(C)c2c1cnn2-c1cc(F)ccc1F		6.1				16		5	
Cn1c(=O)cc(NC2CCOCC2)c2cnn(-c3cccc(F)c3)c21		> 1000				> 2500		> 2500	
Cc1ccc(C(N)=O)cc1Nc1cc(=O)n(C)c2c1cnn2-c1cc(F)ccc1F		3.7				7.1		7.5	
CCn1c(=O)cc(Oc2cc(C(=O)NC3CC3)ccc2C)c2cnn(-c3ccc(F)cc3)c21	3.2	4	1.1	1500	41	13	4.5	1.8	
Cc1ccc(C(=O)NC2CC2)cc1Nc1cc(=O)n(C)c2c1cnn2-c1ccc(F)cc1F						2.4		1	
Cn1c(=O)cc(Nc2cc(C(=O)NC3CC3)ccc2F)c2cnn(-c3c(F)cccc3F)c21		1.9				8.2		3.2	
CCn1c(=O)cc(Nc2cc(C(=O)NC3CC3)ccc2C)c2cnn(-c3ccc(F)cc3)c21		4				1.9		1.1	
Cc1ccc(C(=O)NC2CC2)cc1Nc1cc(=O)n(C)c2c1cnn2-c1cc(F)ccc1F		2.9				2.5		1	
Cc1ccc(C(=O)NC2CC2)cc1Nc1cc(=O)n(C)c2c1cnn2-c1c(F)cccc1F	2.8	1.9	1.2	273	12	1.3	14.7	0.87	
Cc1ccc(C(=O)NC2CC2)cc1Oc1cc(=O)n(C)c2c1cnn2-c1ccc(F)cc1F		7.8				16		3.5	solubility [13]: 5.7 µg/mL (≈ 12.7 µM); solubility [15]: 12.2 µg/mL (≈ 27.1 µM); solubility [17]: 5.3 µg/mL (≈ 11.8 µM)
Cc1ccc(C(=O)O)cc1Nc1cc(=O)n(C)c2c1cnn2-c1ccc(F)cc1F		> 1000				> 2500		> 2500	
Cc1ccncc1Nc1cc(=O)n(C)c2c1cnn2-c1cc(F)ccc1F		444				403		208	
Cn1c(=O)cc(Oc2cc(C(=O)NC3CC3)ccc2Cl)c2cnn(-c3cc(F)ccc3F)c21		3.3				79		14	solubility [13]: 24.8 µg/mL (≈ 52.7 µM); solubility [15]: 49 µg/mL (≈ 104 µM); solubility [17]: 14.7 µg/mL (≈ 31.2 µM)
Cn1c(=O)cc(Nc2cc(C(=O)NC3CC3)ccc2Cl)c2cnn(-c3cc(F)ccc3F)c21	2.1	1.1	1.2	2160	56	1.9	8.67	1.1	solubility [13]: 28.6 µg/mL (≈ 60.9 µM); solubility [15]: 35.2 µg/mL (≈ 74.9 µM); solubility [17]: 24.9 µg/mL (≈ 53 µM)
